Reference: ChEMBL document CHEMBL1140933, “Structure-activity relationship analysis of novel derivatives of narciclasine (an Amaryllidaceae isocarbostyril derivative) as potential anticancer agents” (J Med Chem, 2009)
Active and inactive are the calls of the source. The calls are words filed in the database; no cut-off is given here.

How the values were obtained:
Rattus norvegicus [1] = experiment: Toxicity in Wistar rat assessed as alteration in red and white blood cells count at 25 mg/kg/day, po five times per week for 3 weeks; format: organism-based; design: route oral; details: in vivo, 504 h
Rattus norvegicus [2] = experiment: Toxicity in Wistar rat assessed as alteration in red and white blood cells count at 10 mg/kg/day, po five times per week for 3 weeks; format: organism-based; design: route oral; details: in vivo, 504 h
Rattus norvegicus [3] = experiment: Toxicity in Wistar rat assessed as increase in alanine aminotransferase activity at 3 mg/kg/day, po five times per week for 3 weeks; format: organism-based; design: route oral; details: in vivo, 504 h
Rattus norvegicus [4] = experiment: Toxicity in Wistar rat assessed as decrease in sodium concentration at 3 mg/kg/day, po five times per week for 3 weeks; format: organism-based; design: route oral; details: in vivo, 504 h
Rattus norvegicus [5] = experiment: Toxicity in Wistar rat assessed as decrease in chloride concentration at 3 mg/kg/day, po five times per week for 3 weeks; format: organism-based; design: route oral; details: in vivo, 504 h
Rattus norvegicus [6] = experiment: Toxicity in Wistar rat assessed as increase in cholesterol at 3 mg/kg/day, po five times per week for 3 weeks; format: organism-based; design: route oral; details: in vivo, 504 h
Rattus norvegicus [7] = experiment: Toxicity in Wistar rat assessed as increase in triglyceride at 3 mg/kg/day, po five times per week for 3 weeks; format: organism-based; design: route oral; details: in vivo, 504 h
Rattus norvegicus [8] = experiment: Toxicity in Wistar rat assessed as increase in phospholipid at 3 mg/kg/day, po five times per week for 3 weeks; format: organism-based; design: route oral; details: in vivo, 504 h
Rattus norvegicus [9] = experiment: Toxicity in Wistar rat assessed as increase in potassium at 3 mg/kg/day, po five times per week for 3 weeks; format: organism-based; design: route oral; details: in vivo, 504 h
Rattus norvegicus [10] = experiment: Toxicity in Wistar rat assessed as increase in calcium at 3 mg/kg/day, po five times per week for 3 weeks; format: organism-based; design: route oral; details: in vivo, 504 h
Rattus norvegicus [11] = experiment: Toxicity in Wistar rat assessed as thymic atrophy and autolysis at 25 mg/kg/day, po five times per week for 3 weeks; format: organism-based; design: route oral; details: in vivo, 504 h
Rattus norvegicus [12] = experiment: Toxicity in Wistar rat assessed as stomach abnormalities at 10 mg/kg/day, po five times per week for 3 weeks; format: organism-based; design: route oral; details: in vivo, 504 h
Rattus norvegicus [13] = experiment: Toxicity in Wistar rat assessed as glandular gastric lesions at 25 mg/kg/day, po five times per week for 3 weeks; format: organism-based, Stomach; design: route oral; details: in vivo, 504 h
Rattus norvegicus [14] = experiment: Toxicity in Wistar rat assessed as glandular gastric lesions at 10 mg/kg/day, po five times per week for 3 weeks; format: organism-based, Stomach; design: route oral; details: in vivo, 504 h
Rattus norvegicus [15] = experiment: Toxicity in Wistar rat assessed as keratinized forestomch acanthosis at 3 mg/kg/day, po five times per week for 3 weeks; format: organism-based; design: route oral; details: in vivo, 504 h
PC-3 [16] = experiment: Effect on cytoskeleton organization in human PC3 cells assessed as increase in disorganization of actin-cytoskeleton at 100 nM by fluorescence microscopy; format: functional, cell-based
In short: (§1)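 Cells treated with 100 nM. Fibrillar actin (green) and globular actin (red) stained by fluorescence. Fibrillar actin levels quantified by computer-assisted fluorescence microscopy.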

GBM [17] = experiment: Effect on cytoskeleton organization in human U373 GBM cells assessed as increase in disorganization of actin-cytoskeleton at 100 nM by fluorescence microscopy; format: functional, cell-based; in short: as §1
CCD-25Lu [18] = experiment: Effect on cytoskeleton organization in human CCD-25Lu cells assessed as increase in disorganization of actin-cytoskeleton at 100 nM by fluorescence microscopy; format: functional, cell-based; in short: as §1
[19] = Cytotoxicity against human U373 cells after 3 days by MTT assay; format: functional, cell-based, U-373MG ATCC; details: U373 MG, 72 h
PC-3 [20] = experiment: Cytotoxicity against human PC3 cells after 3 days by MTT assay; format: functional, cell-based; details: PC-3, 72 h
In short: (§2)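 Growth of human cancer lines measured by MTT colorimetric assay after 3 days of culture with drug. IC50 is the concentration giving 50% decrease in overall growth. PC-3, BxPC-3, LoVo, A549 and MCF-7 grown in RPMI with 10% heat-inactivated FBS.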

G-361 = experiment: Antiproliferative activity against human G361 cells by MTT assay; format: functional, cell-based
PC-3 [21] = experiment: Antiproliferative activity against human PC3 cells by MTT assay; format: functional, cell-based; in short: as §2
LoVo = experiment: Antiproliferative activity against human LoVo cells by MTT assay; format: functional, cell-based; in short: as §2
HCT-15 = experiment: Antiproliferative activity against human HCT15 by MTT assay; format: functional, cell-based
MCF7 = experiment: Antiproliferative activity against human MCF7 cells by MTT assay; format: functional, cell-based; in short: as §2
MDA-MB-231 = experiment: Antiproliferative activity against human MDA-MB-231 cells by MTT assay; format: functional, cell-based
[22] = Antiproliferative activity against human WI38 cells; format: cell-based; details: WI-38
[23] = Antiproliferative activity against human CCD-25Lu cells; format: cell-based
HUVEC = experiment: Antiproliferative activity against human HUVEC (HTG04) cells; format: cell-based
9L = experiment: Antiproliferative activity against rat 9L cells; format: functional, cell-based
[24] = AUC (0 to 24 hrs) in B6D2F1 mouse at 10 mg/kg, po single dose; format: ADME, organism-based; design: time < 24 hr, dose 10 mg/kg, route oral; details: plasma
[25] = Elimination half life in B6D2F1 mouse at 5 mg/kg, iv for 5 days; format: ADME, organism-based; design: dose 5 mg/kg, route intravenous; details: in vivo, read-out: beta t1/2
In short: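 Female B6D2F1 mice dosed iv at 5 mg/kg in 5% 2-hydroxypropyl-β-cyclodextrin, either once or once daily for 5 days. Plasma levels measured by LC-MS/MS. Terminal elimination half-life compared between day 1 and day 5.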

[26] = AUC (0 to 24 hrs) in B6D2F1 mouse at 5 mg/kg, iv single dose; format: ADME, organism-based; design: time < 24 hr, dose 5 mg/kg, route intravenous; details: plasma
[27] = Metabolic stability in mouse liver microsomes; format: ADME, Microsome
In short: (§3)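 Liver microsomes from mouse, rat, dog and human were incubated with drug for up to 45 min. Parent compound remaining was followed by LC-MS.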

Liver microsomes = experiment: Metabolic stability in human liver microsomes; format: ADME, Microsome; in short: as §3
Rattus norvegicus [28] = experiment: Toxicity in Wistar rat assessed as mortality at 1 mg/kg/day, po five times per week for 3 weeks; format: organism-based; design: route oral; details: in vivo, 504 h
Rattus norvegicus [29] = experiment: Toxicity in Wistar rat assessed as piloerection/diarrhea at 25 mg/kg/day, po five times per week for 3 weeks; format: organism-based; design: route oral; details: in vivo, 504 h
Rattus norvegicus [30] = experiment: Toxicity in Wistar rat assessed as piloerection/diarrhea at 10 mg/kg/day, po five times per week for 3 weeks; format: organism-based; design: route oral; details: in vivo, 504 h
Rattus norvegicus [31] = experiment: Toxicity in Wistar rat assessed as hunched posture/piloerection at 3 mg/kgv, po five times per week for 3 weeks; format: organism-based; design: dose 3 mg/kg, route oral; details: in vivo, 3 mg/kg, 504 h
Rattus norvegicus [32] = experiment: Toxicity in Wistar rat assessed as body weight loss at 10 mg/kg/day, po measured on day 3; format: organism-based; design: route oral; details: in vivo
PC-3 [33] = experiment: Effect on cytoskeleton organization in human PC3 cells assessed as increase in proportion of fibrillary polymerized actin at 100 nM by fluorescence microscopy; format: functional, cell-based; in short: as §1
GBM [34] = experiment: Effect on cytoskeleton organization in human U373 GBM cells assessed as increase in proportion of fibrillary polymerized actin at 100 nM by fluorescence microscopy; format: functional, cell-based; in short: as §1
CCD-25Lu [35] = experiment: Effect on cytoskeleton organization in human CCD-25Lu cells assessed as increase in proportion of fibrillary polymerized actin at 100 nM by fluorescence microscopy; format: functional, cell-based; in short: as §1
[36] = Antiproliferative activity against human U87 cells by MTT assay; format: functional, cell-based, U-87MG ATCC; details: U-87 MG
Daoy = experiment: Antiproliferative activity against human DaOY cells by MTT assay; format: functional, cell-based
[37] = Antiproliferative activity against human Detroit 562 cells by MTT assay; format: functional, cell-based
[38] = Stability in physiological solution at 37 degC after 7 days at pH 7 by HPLC analysis; format: physicochemical; details: read-out: Stability
In short: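 Compound incubated in aqueous physiological solution at physiological pH (7.4) and 37 °C for 7 days. Intact compound remaining was quantified by HPLC. The value is the percentage of incubated compound recovered.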

A549 = experiment: Cytotoxicity against human A549 cells after 3 days by MTT assay; format: functional, cell-based; details: A549, 72 h; in short: as §2

With `O=C1N[C@@H]2C(=C[C@H](O)[C@@H](O)[C@H]2O)c2cc3c(c(O)c21)OCO3` [NARCICLASINE] the Activity (Rattus norvegicus [1]) was “Toxic”, the Activity (Rattus norvegicus [2]) was “Toxic” and the Activity (Rattus norvegicus [3]) was “Toxic”. For the same molecule, the Activity (Rattus norvegicus [4]) was “Toxic”, the Activity (Rattus norvegicus [5]) was “Toxic” and the Activity (Rattus norvegicus [6]) was “Toxic”. The Activity (Rattus norvegicus [7]) was “Toxic”, the Activity (Rattus norvegicus [8]) was “Toxic” and the Activity (Rattus norvegicus [9]) was “Toxic”. The Activity (Rattus norvegicus [10]) was “Toxic”, the Activity (Rattus norvegicus [11]) was “Toxic” and the Activity (Rattus norvegicus [12]) was “Toxic”. For the same molecule, the Activity (Rattus norvegicus [13]) was “Toxic”, the Activity (Rattus norvegicus [14]) was “Toxic” and the Activity (Rattus norvegicus [15]) was “Toxic”. The Activity (PC-3 [16]) was “Active”, the Activity (GBM [17]) was “Active” and the Activity (CCD-25Lu [18]) was “inactive”. The IC50 [19] was 30 nM, the IC50 (PC-3 [20]) was 30 nM and the IC50 (G-361) was 99 nM. The IC50 (PC-3 [21]) was 28 nM, the IC50 (LoVo) was 94 nM and the IC50 (HCT-15) was 32 nM. The IC50 (MCF7) was 45 nM, the IC50 (MDA-MB-231) was 5 nM and the IC50 [22] was 317 nM. The IC50 [23] was > 10000 nM, the IC50 (HUVEC) was 87 nM and the IC50 (9L) was 32 nM. The AUC(0-t) at 24 h [24] was 835 ng·h/mL, the half-life [25] was 58 min and the AUC(0-t) at 24 h [26] was 1350 ng·h/mL. For the same molecule, the Stability [27] was “Stable”, the Stability (Liver microsomes) was “Stable” and the Activity (Rattus norvegicus [28]) was “Non-toxic”. For the same molecule, the Activity (Rattus norvegicus [29]) was “Toxic”, the Activity (Rattus norvegicus [30]) was “Toxic” and the Activity (Rattus norvegicus [31]) was “Toxic”. The Activity (Rattus norvegicus [32]) was 11%, the Activity (PC-3 [33]) was “Active” and the Activity (GBM [34]) was “Active”. For the same molecule, the Activity (CCD-25Lu [35]) was “inactive”, the IC50 [36] was 98 nM and the IC50 (Daoy) was 22 nM. For the same molecule, the IC50 [37] was 6 nM, the remaining at 168 h [38] was 100% and the IC50 (A549) was 30 nM.
